According to ChEMBL document CHEMBL3286331, “Design, synthesis and evaluation of novel quinazoline-2,4-dione derivatives as chitin synthase inhibitors and antifungal agents” (Bioorg Med Chem, 2014):
Values after ≈ are worked out from the molar mass of the structure shown.

Columns and labels:
[1] = test system: Candida albicans; assay: Antifungal activity against Candida albicans ATCC 76615 after 48 hrs by disc diffusion method; assay type: functional; conditions: ATCC 76615, 48 h
Procedure, shortened: (§1)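 Disc diffusion on modified Sabouraud-chloramphenicol agar (1% peptone, 2% glucose, […]), compounds as sterile-water stocks; fluconazole and polyoxin B positive controls; MIC (mg/L) recorded after 48 h at 37 °C.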

[2] = test system: Bacillus; assay: Antibacterial activity against Bacillus proteus after overnight incubation by disc diffusion method; assay type: functional
Procedure, shortened: (§2)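 Agar disc diffusion on beef extract–peptone medium (1% peptone, 0.3% beef extract, 0.5% NaCl, […]), compounds dissolved in sterile water; streptomycin sulfate positive control; plates incubated overnight at 37 °C, then MIC recorded (mg/L).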

[3] = test system: Escherichia coli; assay: Antibacterial activity against Escherichia coli JM 109 after overnight incubation by disc diffusion method; assay type: functional; procedure, shortened: as §2
[4] = test system: Bacillus spizizenii; assay: Antibacterial activity against Bacillus subtilis ATCC 6633 after overnight incubation by disc diffusion method; assay type: functional; procedure, shortened: as §2
[5] = test system: Staphylococcus aureus; assay: Antibacterial activity against methicillin-resistant Staphylococcus aureus N315 after overnight incubation by disc diffusion method; assay type: functional
Procedure, shortened: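 Disc diffusion on beef extract-peptone agar (1% peptone, 0.3% beef extract, 0.5% NaCl, […]); compounds dissolved in sterile water; streptomycin sulfate positive control; plates incubated overnight at 37 °C, then MIC (mg/L) recorded.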

[6] = test system: Staphylococcus aureus; assay: Antibacterial activity against Staphylococcus aureus ATCC 25923 after overnight incubation by disc diffusion method; assay type: functional; procedure, shortened: as §2
[7] = Inhibition of Saccharomyces cerevisiae CGMCC 2.145 chitin synthase assessed as UDP-GlcNAc conversion to chitin after 45 mins by ELISA
Procedure, shortened: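 Enzyme prepared from S. cerevisiae cells sonicated at 4 °C in 50 mM Tris–HCl pH 7.0 with protease inhibitors and PMSF; 55,000 g membrane pellet used. Wells hold UDP-GlcNAc plus 320 mM GlcNAc, compound in Tris buffer (final DMSO below 3%), 45 min at 37 °C. Chitin detected with HRP–wheat germ agglutinin, TMB read at 450 nm against a chitin standard curve; IC50 derived.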

[8] = test system: Cryptococcus neoformans; assay: Antifungal activity against Cryptococcus neoformans after 48 hrs by disc diffusion method; assay type: functional; procedure, shortened: as §1
[9] = test system: Pseudomonas aeruginosa; assay: Antibacterial activity against Pseudomonas aeruginosa CR56 after overnight incubation by disc diffusion method; assay type: functional; procedure, shortened: as §2
[10] = test system: Aspergillus flavus; assay: Antifungal activity against Aspergillus flavus after 48 hrs by disc diffusion method; assay type: functional; procedure, shortened: as §1
[11] = test system: Candida albicans; assay: Ratio of fluconazole MIC to compound MIC for Candida albicans ATCC 76615; assay type: functional
[12] = test system: Candida albicans; assay: Ratio of polyoxin B MIC to compound MIC for Candida albicans ATCC 76615; assay type: functional
[13] = test system: Aspergillus flavus; assay: Ratio of fluconazole MIC to compound MIC for Aspergillus flavus; assay type: functional
[14] = test system: Aspergillus flavus; assay: Ratio of polyoxin B MIC to compound MIC for Aspergillus flavus; assay type: functional

Row | SMILES | MIC [1] [µg/mL] | MIC [2] [µg/mL] | MIC [3] [µg/mL] | MIC [4] [µg/mL] | MIC [5] [µg/mL] | MIC [6] [µg/mL] | IC50 [7] [µM] | MIC [8] [µg/mL] | MIC [9] [µg/mL] | MIC [10] [µg/mL] | Ratio [11] | Ratio [12] | Ratio [13] | Ratio [14]
1 | CCCN(CCC)C(=O)CN(C)CC(O)Cn1c(=O)c2ccccc2n(C)c1=O.Cl (configuration not stated) | > 512 | ≥ 512 | ≥ 512 | ≥ 512 | ≥ 512 | ≥ 512 | 390 | 16 | ≥ 512 | 32 | – | – | – | –
2 | COc1ccc(NC(=O)CN(C)CC(O)Cn2c(=O)c3ccccc3n(C)c2=O)cc1.Cl (configuration not stated) | 16 | ≥ 512 | ≥ 512 | ≥ 512 | ≥ 512 | ≥ 512 | 180 | 128 | ≥ 512 | 16 | – | – | – | –
3 | CN(CC(=O)NCc1ccccc1)CC(O)Cn1c(=O)c2ccccc2n(C)c1=O.Cl (configuration not stated) | 32 | ≥ 512 | ≥ 512 | ≥ 512 | ≥ 512 | ≥ 512 | 130 | 64 | ≥ 512 | 32 | – | – | – | –
4 | Cc1ccc(NC(=O)CN(C)CC(O)Cn2c(=O)c3ccccc3n(C)c2=O)cc1.Cl (configuration not stated) | 32 | ≥ 512 | ≥ 512 | ≥ 512 | ≥ 512 | ≥ 512 | 80 | 2 | ≥ 512 | 32 | – | – | – | –
5 | CN(CC(=O)Nc1ccccc1Cl)CC(O)Cn1c(=O)c2ccccc2n(C)c1=O.Cl (configuration not stated) | 64 | ≥ 512 | ≥ 512 | ≥ 512 | ≥ 512 | ≥ 512 | 260 | 2 | ≥ 512 | 32 | – | – | – | –
6 | CN(CC(=O)Nc1ccc(Cl)cc1)CC(O)Cn1c(=O)c2ccccc2n(C)c1=O.Cl (configuration not stated) | 16 | ≥ 512 | ≥ 512 | ≥ 512 | ≥ 512 | ≥ 512 | 160 | 2 | ≥ 512 | 128 | – | – | – | –
7 | CN(CC(=O)Nc1ccc(C(F)(F)F)cc1)CC(O)Cn1c(=O)c2ccccc2n(C)c1=O.Cl (configuration not stated) | 32 | ≥ 512 | ≥ 512 | ≥ 512 | ≥ 512 | ≥ 512 | 110 | 32 | ≥ 512 | 8 | – | – | – | –
8 | CN(CC(=O)Nc1cccc([N+](=O)[O-])c1)CC(O)Cn1c(=O)c2ccccc2n(C)c1=O.Cl (configuration not stated) | 4 | ≥ 512 | ≥ 512 | ≥ 512 | ≥ 512 | ≥ 512 | 240 | 8 | ≥ 512 | 4 | 8 | 4 | 16 | 8
9 | CN(CC(=O)Nc1ccccc1[N+](=O)[O-])CC(O)Cn1c(=O)c2ccccc2n(C)c1=O.Cl (configuration not stated) | > 512 | ≥ 512 | ≥ 512 | ≥ 512 | ≥ 512 | ≥ 512 | 210 | 32 | ≥ 512 | 64 | – | – | – | –
10 | CN(CC(=O)NCc1ccc(Cl)cc1)CC(O)Cn1c(=O)c2ccccc2n(C)c1=O.Cl (configuration not stated) | 32 | ≥ 512 | ≥ 512 | ≥ 512 | ≥ 512 | ≥ 512 | > 750 | 64 | ≥ 512 | 64 | – | – | – | –
11 | CN(CC(=O)NC(C)(C)C)CC(O)Cn1c(=O)c2ccccc2n(C)c1=O.Cl (configuration not stated) | > 512 | ≥ 512 | ≥ 512 | ≥ 512 | ≥ 512 | ≥ 512 | 140 | 128 | ≥ 512 | 64 | – | – | – | –
12 | CN(CC(=O)Nc1ccc(CC#N)cc1)CC(O)Cn1c(=O)c2ccccc2n(C)c1=O.Cl (configuration not stated) | 4 | ≥ 512 | ≥ 512 | ≥ 512 | ≥ 512 | ≥ 512 | 120 | 4 | ≥ 512 | 8 | 8 | 4 | – | –
13 | COC(=O)c1ccccc1NC(=O)CN(C)CC(O)Cn1c(=O)c2ccccc2n(C)c1=O.Cl (configuration not stated) | 32 | ≥ 512 | ≥ 512 | ≥ 512 | ≥ 512 | ≥ 512 | 170 | 2 | ≥ 512 | 4 | – | – | 16 | 8
14 | CN(CC(=O)Nc1ccccc1)CC(O)Cn1c(=O)c2ccccc2n(C)c1=O.Cl (configuration not stated) | 32 | ≥ 512 | ≥ 512 | ≥ 512 | ≥ 512 | ≥ 512 | > 750 | 64 | ≥ 512 | > 512 | – | – | – | –
15 | CN(CC(=O)Nc1ccc([N+](=O)[O-])cc1)CC(O)Cn1c(=O)c2ccccc2n(C)c1=O.Cl (configuration not stated) | > 512 | ≥ 512 | ≥ 512 | ≥ 512 | ≥ 512 | ≥ 512 | > 750 | 64 | ≥ 512 | 64 | – | – | – | –
16 | CN(CC(=O)N(Cc1ccccc1)Cc1ccccc1)CC(O)Cn1c(=O)c2ccccc2n(C)c1=O.Cl (configuration not stated) | 64 | ≥ 512 | ≥ 512 | ≥ 512 | ≥ 512 | ≥ 512 | 160 | 2 | ≥ 512 | 4 | – | – | 16 | 8
17 | CN(CC(=O)N(C)c1ccccc1)CC(O)Cn1c(=O)c2ccccc2n(C)c1=O.Cl (configuration not stated) | 64 | ≥ 512 | ≥ 512 | ≥ 512 | ≥ 512 | ≥ 512 | 320 | 8 | ≥ 512 | 256 | – | – | – | –
18 | CCN(CC)C(=O)CN(C)CC(O)Cn1c(=O)c2ccccc2n(C)c1=O.Cl (configuration not stated) | 64 | ≥ 512 | ≥ 512 | ≥ 512 | ≥ 512 | ≥ 512 | 340 | 16 | ≥ 512 | 8 | – | – | – | –
19 | CN(CC(=O)N1CCCCC1)CC(O)Cn1c(=O)c2ccccc2n(C)c1=O.Cl (configuration not stated) | 32 | ≥ 512 | ≥ 512 | ≥ 512 | ≥ 512 | ≥ 512 | > 750 | 512 | ≥ 512 | – | – | – | – | –
20 | OC(Cn1cncn1)(Cn1cncn1)c1ccc(F)cc1F [FLUCONAZOLE] | 32 (≈ 104 µM) | – | – | – | – | – | – | 2 (≈ 6.53 µM) | – | 64 (≈ 209 µM) | – | – | – | –
21 | NC(=O)OC[C@H](O)[C@@H](O)[C@H](N)C(=O)N[C@H](C(=O)O)[C@H]1O[C@@H](n2cc(CO)c(=O)[nH]c2=O)[C@H](O)[C@@H]1O [POLYOXIN B] | 16 (≈ 31.5 µM) | – | – | – | – | – | 180 | 4 (≈ 7.88 µM) | – | 32 (≈ 63.1 µM) | – | – | – | –
22 | CN[C@@H]1[C@H](O[C@H]2[C@H](O[C@H]3[C@H](O)[C@@H](O)[C@H](N=C(N)N)[C@@H](O)[C@@H]3N=C(N)N)O[C@@H](C)[C@]2(O)C=O)O[C@@H](CO)[C@H](O)[C@H]1O.CN[C@@H]1[C@H](O[C@H]2[C@H](O[C@H]3[C@H](O)[C@@H](O)[C@H](N=C(N)N)[C@@H](O)[C@@H]3N=C(N)N)O[C@@H](C)[C@]2(O)C=O)O[C@@H](CO)[C@H](O)[C@H]1O.O=S(=O)(O)O.O=S(=O)(O)O.O=S(=O)(O)O [STREPTOMYCIN SULFATE] | – | 64 | 64 | 64 | 64 | 64 | – | – | 64 | – | – | – | – | –
